Experimental data taken from ChEMBL document CHEMBL1255396, “Trailing or paradoxical growth of Candida albicans when exposed to caspofungin is not associated with microsatellite genotypes” (2010).
In brackets after ≈: the same amount, converted by molar mass.

Key:
Assay type in all cases: functional
Candida albicans [1] = assay: Antimicrobial activity against Candida albicans isolate 18 after 48 hrs by broth microdilution assay; conditions: isolate 18, 48 h
In short: (§1)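 Sensititre YeastOne caspofungin broth microdilution, which follows the CLSI method but uses alamarBlue readout in RPMI 1640 with 2% glucose. Done in duplicate and read after 48 h at 30°C. QC strains were C. krusei ATCC 6258 and C. parapsilosis ATCC 22019. Isolates were from different patients and wards in four Marseille hospitals.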

Candida albicans [2] = assay: Antimicrobial activity against Candida albicans isolate 6 after 48 hrs by Etest method; conditions: isolate 6, 48 h
In short: (§2)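 Caspofungin agar-diffusion Etest strips on clinical isolates from four Marseille teaching hospitals, each from a different patient. Run in duplicate and read after 48 h at 30°C. QC strains were C. krusei ATCC 6258 and C. parapsilosis ATCC 22019. Trailing, paradoxical growth and clear endpoints were scored from growth relative to the MIC.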

Candida albicans [3] = assay: Antimicrobial activity against Candida albicans isolate 17 after 48 hrs by Etest method; conditions: isolate 17, 48 h; in short: as §2
Candida albicans [4] = assay: Antimicrobial activity against Candida albicans isolate 6 after 48 hrs by broth microdilution assay; conditions: isolate 6, 48 h; in short: as §1
Candida albicans [5] = assay: Antimicrobial activity against Candida albicans isolate 11 after 48 hrs by Etest method; conditions: isolate 11, 48 h; in short: as §2
Candida albicans [6] = assay: Antimicrobial activity against Candida albicans isolate 12 after 48 hrs by broth microdilution assay; conditions: isolate 12, 48 h; in short: as §1
Candida albicans [7] = assay: Antimicrobial activity against Candida albicans isolate 19 after 48 hrs by Etest method; conditions: isolate 19, 48 h; in short: as §2
Candida albicans [8] = assay: Antimicrobial activity against Candida albicans isolate 21 after 48 hrs by broth microdilution assay; conditions: isolate 21, 48 h; in short: as §1
Candida albicans [9] = assay: Antimicrobial activity against Candida albicans isolate 25 after 48 hrs by broth microdilution assay; conditions: isolate 25, 48 h; in short: as §1
Candida albicans [10] = assay: Antimicrobial activity against Candida albicans isolate 5 after 48 hrs by broth microdilution assay; conditions: isolate 5, 48 h; in short: as §1
Candida albicans [11] = assay: Antimicrobial activity against Candida albicans isolate 5 after 48 hrs by Etest method; conditions: isolate 5, 48 h; in short: as §2
Candida albicans [12] = assay: Antimicrobial activity against Candida albicans isolate 4 after 48 hrs by broth microdilution assay; conditions: isolate 4, 48 h; in short: as §1
Candida albicans [13] = assay: Antimicrobial activity against Candida albicans isolate 24 after 48 hrs by broth microdilution assay; conditions: isolate 24, 48 h; in short: as §1
Candida albicans [14] = assay: Antimicrobial activity against Candida albicans isolate 18 after 48 hrs by Etest method; conditions: isolate 18, 48 h; in short: as §2
Candida albicans [15] = assay: Antimicrobial activity against Candida albicans isolate 7 after 48 hrs by broth microdilution assay; conditions: isolate 7, 48 h; in short: as §1
Candida albicans [16] = assay: Antimicrobial activity against Candida albicans isolate 14 after 48 hrs by broth microdilution assay; conditions: isolate 14, 48 h; in short: as §1
Candida albicans [17] = assay: Antimicrobial activity against Candida albicans isolate 22 after 48 hrs by broth microdilution assay; conditions: isolate 22, 48 h; in short: as §1
Candida albicans [18] = assay: Antimicrobial activity against Candida albicans isolate 15 after 48 hrs by Etest method; conditions: isolate 15, 48 h; in short: as §2
Candida albicans [19] = assay: Antimicrobial activity against Candida albicans isolate 27 after 48 hrs by broth microdilution assay; conditions: isolate 27, 48 h; in short: as §1
Candida albicans [20] = assay: Antimicrobial activity against Candida albicans isolate 11 after 48 hrs by broth microdilution assay; conditions: isolate 11, 48 h; in short: as §1
Candida albicans [21] = assay: Antimicrobial activity against Candida albicans isolate 9 after 48 hrs by broth microdilution assay; conditions: isolate 9, 48 h
In short: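 Sensititre Yeast One broth microdilution used per manufacturer. It matches the CLSI method except for the alamarBlue read-out and RPMI 1640 with 2% glucose. Read after 48 h at 30°C. Testing done in duplicate. QC strains: C. krusei ATCC 6258 and C. parapsilosis ATCC 22019. Paradoxical growth and trailing were scored separately.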

Candida albicans [22] = assay: Antimicrobial activity against Candida albicans isolate 13 after 48 hrs by broth microdilution assay; conditions: isolate 13, 48 h; in short: as §1
Candida albicans [23] = assay: Antimicrobial activity against Candida albicans isolate 22 after 48 hrs by Etest method; conditions: isolate 22, 48 h; in short: as §2
Candida albicans [24] = assay: Antimicrobial activity against Candida albicans isolate 20 after 48 hrs by Etest method; conditions: isolate 20, 48 h; in short: as §2
Candida albicans [25] = assay: Antimicrobial activity against Candida albicans isolate 26 after 48 hrs by broth microdilution assay; conditions: isolate 26, 48 h; in short: as §1
Candida albicans [26] = assay: Antimicrobial activity against Candida albicans isolate 9 after 48 hrs by Etest method; conditions: isolate 9, 48 h
In short: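 Caspofungin Etest strip (agar diffusion) applied per manufacturer to a clinical isolate. Plates read after 48 h at 30°C. Testing done in duplicate. QC strains: C. krusei ATCC 6258 and C. parapsilosis ATCC 22019. Paradoxical growth and trailing were scored as separate endpoint phenotypes.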

Candida albicans [27] = assay: Antimicrobial activity against Candida albicans isolate 23 after 48 hrs by broth microdilution assay; conditions: isolate 23, 48 h; in short: as §1
Candida albicans [28] = assay: Antimicrobial activity against Candida albicans isolate 17 after 48 hrs by broth microdilution assay; conditions: isolate 17, 48 h; in short: as §1
Candida albicans [29] = assay: Antimicrobial activity against Candida albicans isolate 14 after 48 hrs by Etest method; conditions: isolate 14, 48 h; in short: as §2
Candida albicans [30] = assay: Antimicrobial activity against Candida albicans isolate 1 after 48 hrs by Etest method; conditions: isolate 1, 48 h; in short: as §2
Candida albicans [31] = assay: Antimicrobial activity against Candida albicans isolate 12 after 48 hrs by Etest method; conditions: isolate 12, 48 h; in short: as §2
Candida albicans [32] = assay: Antimicrobial activity against Candida albicans isolate 25 after 48 hrs by Etest method; conditions: isolate 25, 48 h; in short: as §2
Candida albicans [33] = assay: Antimicrobial activity against Candida albicans isolate 16 after 48 hrs by broth microdilution assay; conditions: isolate 16, 48 h; in short: as §1
Candida albicans [34] = assay: Antimicrobial activity against Candida albicans isolate 24 after 48 hrs by Etest method; conditions: isolate 24, 48 h; in short: as §2
Candida albicans [35] = assay: Antimicrobial activity against Candida albicans isolate 15 after 48 hrs by broth microdilution assay; conditions: isolate 15, 48 h; in short: as §1
Candida albicans [36] = assay: Antimicrobial activity against Candida albicans isolate 19 after 48 hrs by broth microdilution assay; conditions: isolate 19, 48 h; in short: as §1
Candida albicans [37] = assay: Antimicrobial activity against Candida albicans isolate 20 after 48 hrs by broth microdilution assay; conditions: isolate 20, 48 h; in short: as §1
Candida albicans [38] = assay: Antimicrobial activity against Candida albicans isolate 8 after 48 hrs by Etest method; conditions: isolate 8, 48 h; in short: as §2
Candida albicans [39] = assay: Antimicrobial activity against Candida albicans isolate 4 after 48 hrs by Etest method; conditions: isolate 4, 48 h; in short: as §2
Candida albicans [40] = assay: Antimicrobial activity against Candida albicans isolate 7 after 48 hrs by Etest method; conditions: isolate 7, 48 h; in short: as §2
Candida albicans [41] = assay: Antimicrobial activity against Candida albicans isolate 21 after 48 hrs by Etest method; conditions: isolate 21, 48 h; in short: as §2
Candida albicans [42] = assay: Antimicrobial activity against Candida albicans isolate 8 after 48 hrs by broth microdilution assay; conditions: isolate 8, 48 h; in short: as §1
Candida albicans [43] = assay: Antimicrobial activity against Candida albicans isolate 2 after 48 hrs by Etest method; conditions: isolate 2, 48 h; in short: as §2
Candida albicans [44] = assay: Antimicrobial activity against Candida albicans isolate 2 after 48 hrs by broth microdilution assay; conditions: isolate 2, 48 h; in short: as §1
Candida albicans [45] = assay: Antimicrobial activity against Candida albicans isolate 3 after 48 hrs by Etest method; conditions: isolate 3, 48 h; in short: as §2
Candida albicans [46] = assay: Antimicrobial activity against Candida albicans isolate 23 after 48 hrs by Etest method; conditions: isolate 23, 48 h; in short: as §2
Candida albicans [47] = assay: Antimicrobial activity against Candida albicans isolate 16 after 48 hrs by Etest method; conditions: isolate 16, 48 h; in short: as §2
Candida albicans [48] = assay: Antimicrobial activity against Candida albicans isolate 26 after 48 hrs by Etest method; conditions: isolate 26, 48 h; in short: as §2
Candida albicans [49] = assay: Antimicrobial activity against Candida albicans isolate 3 after 48 hrs by broth microdilution assay; conditions: isolate 3, 48 h; in short: as §1
Candida albicans [50] = assay: Antimicrobial activity against Candida albicans isolate 27 after 48 hrs by Etest method; conditions: isolate 27, 48 h; in short: as §2
Candida albicans [51] = assay: Antimicrobial activity against Candida albicans isolate 1 after 48 hrs by broth microdilution assay; conditions: isolate 1, 48 h; in short: as §1
Candida albicans [52] = assay: Antimicrobial activity against Candida albicans isolate 13 after 48 hrs by Etest method; conditions: isolate 13, 48 h; in short: as §2

CC[C@H](C)C[C@H](C)CCCCCCCCC(=O)N[C@H]1C[C@@H](O)[C@@H](NCCN)NC(=O)[C@@H]2[C@@H](O)CCN2C(=O)[C@H]([C@H](O)CCN)NC(=O)[C@H]([C@H](O)[C@@H](O)c2ccc(O)cc2)NC(=O)[C@@H]2C[C@@H](O)CN2C(=O)[C@H]([C@@H](C)O)NC1=O [CASPOFUNGIN]
MIC (Candida albicans [1]): 0.094 µg/mL (≈ 0.086 µM) | MIC (Candida albicans [2]): 0.125 µg/mL (≈ 0.114 µM) | MIC (Candida albicans [3]): 0.125 µg/mL (≈ 0.114 µM) | MIC (Candida albicans [4]): 0.125 µg/mL (≈ 0.114 µM) | MIC (Candida albicans [5]): 0.094 µg/mL (≈ 0.086 µM) | MIC (Candida albicans [6]): 0.064 µg/mL (≈ 0.0585 µM) | MIC (Candida albicans [7]): 0.75 µg/mL (≈ 0.686 µM) | MIC (Candida albicans [8]): 0.064 µg/mL (≈ 0.0585 µM) | MIC (Candida albicans [9]): 0.064 µg/mL (≈ 0.0585 µM) | MIC (Candida albicans [10]): 0.064 µg/mL (≈ 0.0585 µM) | MIC (Candida albicans [11]): 0.064 µg/mL (≈ 0.0585 µM) | MIC (Candida albicans [12]): 0.032 µg/mL (≈ 0.0293 µM) | MIC (Candida albicans [13]): 0.064 µg/mL (≈ 0.0585 µM) | MIC (Candida albicans [14]): 0.094 µg/mL (≈ 0.086 µM) | MIC (Candida albicans [15]): 0.064 µg/mL (≈ 0.0585 µM) | MIC (Candida albicans [16]): 0.032 µg/mL (≈ 0.0293 µM) | MIC (Candida albicans [17]): 0.125 µg/mL (≈ 0.114 µM) | MIC (Candida albicans [18]): 0.016 µg/mL (≈ 0.0146 µM) | MIC (Candida albicans [19]): 0.047 µg/mL (≈ 0.043 µM) | MIC (Candida albicans [20]): 0.094 µg/mL (≈ 0.086 µM) | MIC (Candida albicans [21]): 0.047 µg/mL (≈ 0.043 µM) | MIC (Candida albicans [22]): 0.023 µg/mL (≈ 0.021 µM) | MIC (Candida albicans [23]): 0.125 µg/mL (≈ 0.114 µM) | MIC (Candida albicans [24]): 0.032 µg/mL (≈ 0.0293 µM) | MIC (Candida albicans [25]): 0.094 µg/mL (≈ 0.086 µM) | MIC (Candida albicans [26]): 0.047 µg/mL (≈ 0.043 µM) | MIC (Candida albicans [27]): 0.064 µg/mL (≈ 0.0585 µM) | MIC (Candida albicans [28]): 0.125 µg/mL (≈ 0.114 µM) | MIC (Candida albicans [29]): 0.032 µg/mL (≈ 0.0293 µM) | MIC (Candida albicans [30]): 0.008 µg/mL (≈ 0.00732 µM) | MIC (Candida albicans [31]): 0.064 µg/mL (≈ 0.0585 µM) | MIC (Candida albicans [32]): 0.064 µg/mL (≈ 0.0585 µM) | MIC (Candida albicans [33]): 0.032 µg/mL (≈ 0.0293 µM) | MIC (Candida albicans [34]): 0.064 µg/mL (≈ 0.0585 µM) | MIC (Candida albicans [35]): 0.016 µg/mL (≈ 0.0146 µM) | MIC (Candida albicans [36]): 0.75 µg/mL (≈ 0.686 µM) | MIC (Candida albicans [37]): 0.032 µg/mL (≈ 0.0293 µM) | MIC (Candida albicans [38]): 0.125 µg/mL (≈ 0.114 µM) | MIC (Candida albicans [39]): 0.032 µg/mL (≈ 0.0293 µM) | MIC (Candida albicans [40]): 0.064 µg/mL (≈ 0.0585 µM) | MIC (Candida albicans [41]): 0.064 µg/mL (≈ 0.0585 µM) | MIC (Candida albicans [42]): 0.125 µg/mL (≈ 0.114 µM) | MIC (Candida albicans [43]): 0.032 µg/mL (≈ 0.0293 µM) | MIC (Candida albicans [44]): 0.032 µg/mL (≈ 0.0293 µM) | MIC (Candida albicans [45]): 0.032 µg/mL (≈ 0.0293 µM) | MIC (Candida albicans [46]): 0.064 µg/mL (≈ 0.0585 µM) | MIC (Candida albicans [47]): 0.032 µg/mL (≈ 0.0293 µM) | MIC (Candida albicans [48]): 0.094 µg/mL (≈ 0.086 µM) | MIC (Candida albicans [49]): 0.032 µg/mL (≈ 0.0293 µM) | MIC (Candida albicans [50]): 0.047 µg/mL (≈ 0.043 µM) | MIC (Candida albicans [51]): 0.008 µg/mL (≈ 0.00732 µM) | MIC (Candida albicans [52]): 0.023 µg/mL (≈ 0.021 µM)
